# From PubChem
# A1 inh: caspase 3/7 activation in MEF A1-2A-BIM cells, primary screen, A1 inhibitor project, cell-based, luminescence, HTS | Caspase-Glo 3/7 luminescence, 3 h; percent of clofoctol response, vehicle zero | caspase activation, % (test concentration not listed) | actives 0.066% (n = 330,000);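 active means over half of replicate activation scores above 10%, or exactly half above 10 with the replicate mean above 10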
# MC4R antagonist: MC4R antagonists of cAMP signaling, primary screen, cell-based, TR-FRET, antagonist arm of biased-ligand search | Melanocortin receptor 4 (Homo sapiens), P32245 | MC4R-expressing cells, MTII-stimulated cAMP, LANCE TR-FRET | inhibition, % at 6.5 µM | actives 0.48% (n = 360,000) | AID 540295, 2011;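 active means inhibition above its plate's cutoff, the mean of tested wells on that plate plus 3 SD, cut at about 29% in these data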;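 further: 0% = Melanotan II alone and 100% = Melanotan II plus saturating MCL0020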
#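 Test system: U2OS cells stably expressing human melanocortin 4 receptor (MC4R); also added: Melanotan II challenge; compound: 6.5 µM single dose; timing: 30-min compound preincubation, 1-h Melanotan II challenge, 1-h detection, room temperature; signal: Eu-cAMP/anti-cAMP TR-FRET, emission 671 nm; repeats: one well per compound, no replicates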
# Exocytosis inh: LAMP-1 surface exposure blockers, TALL-104 cells – cell-based, flow cytometry, MLPCN library, primary screen; TALL-104 LAMP-1 surface exposure; cells stimulated with thapsigargin and PMA; inhibition, % at 10 µM; actives 0.66% (n = 360,000);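 active means inhibition above about 55%, limit read from the data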
# MC4R ag barr: MC4R agonists recruiting beta-arrestin, primary screen, cell-based, luminescence, agonist arm of biased-ligand search | activation, % at 8.9 µM | Melanocortin receptor 4 (Homo sapiens), P32245 | U2OS MC4R beta-arrestin complementation; percent of melanotan II response, DMSO zero | actives 0.98% (n = 360,000);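 active means activation above a per-plate cutoff, the mean activation of sample wells on that plate plus 3 SD, cut at about 8% in these data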
# HGIII-sPLA2 inh: human group III sPLA2 inhibitors, primary screen, biochemical, QFRET, BODIPY PC-A2 liposome substrate; Group 3 secretory phospholipase A2 (Homo sapiens), Q9NZ20; QFRET BODIPY PC-A2 liposome hydrolysis, fluorescence; inhibition, % at 12.2 µM; actives 0.56% (n = 370,000);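 active means inhibition above mean plus 3 SD of compounds lying within the high and low control bounds, cut at about 19% in these data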;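 further: 0% = median of test compound wells and 100% = no enzyme DMSO wells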
# Target sequence (Q9NZ20 whole entry, looked up): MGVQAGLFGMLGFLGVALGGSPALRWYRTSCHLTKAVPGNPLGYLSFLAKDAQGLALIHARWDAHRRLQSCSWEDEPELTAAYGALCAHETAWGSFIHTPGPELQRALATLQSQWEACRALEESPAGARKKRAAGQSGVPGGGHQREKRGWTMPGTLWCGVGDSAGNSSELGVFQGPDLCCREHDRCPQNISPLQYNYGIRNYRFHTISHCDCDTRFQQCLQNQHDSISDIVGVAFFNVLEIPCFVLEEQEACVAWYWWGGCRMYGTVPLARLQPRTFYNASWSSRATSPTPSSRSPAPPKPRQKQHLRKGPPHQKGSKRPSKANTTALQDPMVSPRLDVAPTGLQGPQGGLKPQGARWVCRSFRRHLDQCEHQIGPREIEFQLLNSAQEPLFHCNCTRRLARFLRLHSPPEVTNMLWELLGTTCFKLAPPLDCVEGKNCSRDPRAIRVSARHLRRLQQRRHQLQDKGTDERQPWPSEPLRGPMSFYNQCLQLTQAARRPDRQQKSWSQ
# NTR1 ag: agonists of human NTR1, primary screen, imaging, U2OS cells, beta-arrestin-GFP, high content; Neurotensin receptor type 1 (Homo sapiens), P30989; NTR1-U2OS beta-arrestin-GFP spot imaging, agonist mode; activation, % at 20 µM; actives 0.17% (n = 330,000); AID 493036, 2011;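 active means activation at or above 40% of the spot to cytoplasm intensity ratio, with at least 20 cells analyzed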;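 further: 0% = DMSO without peptide and 100% = 100 nM NTR1 peptide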
# Exocytosis CP01: inhibitors of lytic granule exocytosis, confirmation, TALL-104 cells, flow cytometry, Cherry Pick01 | AID 651954, 2012 | shares compounds with Exocytosis inh | inhibition, % at 10 µM | LAMP-1 externalization; stimulated with PMA plus thapsigargin | actives 11% (n = 1,500); in the data active means inhibition above about 60%;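 further: 0% = stimulated vehicle wells and 100% = unstimulated wells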
# * marks the source's active call; other numbers are inactive results; . = no result shown; ! = a repeat was not active. Most compounds without a hit are left out; they make up all but 2.5% or so of the library.
SMILES,A1 inh,MC4R antagonist,Exocytosis inh,MC4R ag barr,HGIII-sPLA2 inh,NTR1 ag,Exocytosis CP01
O=C(OCc1ccccc1)N1CCC2CC1c1ccc(N3CCOCC3)cc12 (stereo unspecified),.,1,-1,0,13,.,.
Fc1cccc(CNc2ncnc3ccc(-c4ccc5c(c4)OCO5)cc23)c1,-1,2,65*,0,-6,3,-12
O=C(NC1CCCCN(Cc2cccc(Cl)c2)C1=O)C1CCCCC1 (stereo unspecified),.,.,.,.,7,.,.
COc1cccc(CCNC(=O)CC2C(=O)NCCN2Cc2ccc(Cl)c(F)c2)c1 (stereo unspecified),0,5,0,-4,4,-1,.
CC(=O)CCc1oc2ccc([N+](=O)[O-])cc2c1-c1ccc(C)o1,0,-4,11,-2,-6,2,.
CCCCCCSc1cccc(-c2nc3ccccn3c2NCc2ccccc2)c1,-1,10,58*!,0,-5,16,95*
COc1cccc(NC(=O)c2sc3nc(N4CCOCC4)c4c(c3c2N)CCCC4)c1,-1,0,69*,1,0,7,-16
COc1cc(Cl)c(C)cc1NC(=O)COc1ccccc1[N+](=O)[O-],0,0,0,0,-2,7,.
FC(F)(F)c1ccc(Cn2ccc3ccc(-c4ccc5ccn(Cc6ccccc6)c5c4)cc32)cc1,.,.,.,.,17,.,.
Cc1cc2oc(=O)cc(CN(C)Cc3ccccc3)c2cc1C(C)C,-1,1,69*,0,0,7,4
Cc1cccc(OCCOC(=O)c2c(-c3ccccc3)noc2C)c1,0,-6,75*,-1,8,2,-9
Cc1cc2oc(=O)cc(CN(C)Cc3ccccc3Cl)c2cc1C,-1,4,96*,-1,2,8,0
COc1cccc(Nc2nc(C(N)Cc3ccc(F)cc3)cs2)n1 (stereo unspecified),.,-10,0,5,18,.,.
CCCCn1c(SCC(=O)NCc2ccco2)nc2ccccc2c1=O,0,8,9,-4,-6,0,.
O=S(=O)(CC(CN1CCCCC1)N1CCCCC1)c1ccc2ccccc2c1 (stereo unspecified),.,21,68*,0,3,.,7
CC(C)(C)C(=O)NCC12C=CC(O1)C1C(=O)N(c3ccccc3)C(=O)C12 (stereo unspecified),1,-3,64*,-2,-1,0,1
CCOC(=O)C1(CCOc2ccccc2)CCN(Cc2cccc(OC)c2O)CC1,1,7,69*,0,-17,3,-9
CC(C)C[C@@H]1COc2cc(Br)ccc2S(=O)(=O)N1Cc1cn(Cc2ccc(F)cc2)nn1,.,.,.,.,7,.,.
CN(C)CCC(Oc1ccccc1OCc1ccccc1)c1ccccc1 (stereo unspecified),-1,-10,56*,3,-21,1,-4
O=C(Nc1nc2ncccn2c1-c1ccc(F)c(F)c1)c1ccccc1,.,.,.,.,4,.,.
O=C(COC(=O)Cc1c[nH]c2ccccc12)NC1CCCCC1,0,16,77*,-1,-45,0,-3
Cc1ccccc1N1C(=O)CC(Sc2nnc(-c3ccccc3)o2)C1=O (stereo unspecified),2,11,88*,0,-19,-1,54
COc1ccc(-c2cc(C3CCN(Cc4ccc([N+](=O)[O-])cc4)CC3)[nH]n2)cc1,0,-3,7,0,-7,4,.
COc1cccc(CN2CCC(C(=O)Nc3ccc(-c4cccc(C)c4)cc3)CC2)c1O,0,0,74*,2,-17,13,3
O=C(CCCc1nc(-c2ccc(Cl)cc2)no1)NC1CCCC1,0,7,57*,0,-7,0,-13
